# From PubChem BioAssay AID623993 (Broad Institute, 2012)
# Active and inactive are the calls of the source.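 How the source made its calls: active means inhibitor whose fitted half-maximal dose is at most twice the top valid tested dose; inconclusive means flat curve with partial inhibition, or poor fit; inactive means signal rising, flat near zero, or weaker potency.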
# Biological target: PvdQ acyl-homoserine lactone acylase (Pseudomonas aeruginosa LESB58)
# Assay: PvdQ acylase inhibitors, dose response, biochemical, 4-MU laurate fluorescence, dry powder, set 4 (AID 623993)
# Conditions: purified PvdQ, 4-MU laurate hydrolysis fluorescence
# How it was run: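 Material: purified Pseudomonas aeruginosa PvdQ acylase enzyme; Buffer or medium: 50 mM Tris pH 8.0, 50 mM NaCl, 0.2 mM TCEP, Triton X-100; Reagent: fluorogenic substrate 4-methylumbelliferone laurate, 0.8 mM final; Times: 30 min preincubation plus 60 min reaction, room temperature; Signal: fluorescence at 0 and 60 min, excitation 303–367 nm, emission 440–460 nm.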
row,SMILES,AC50
1,N#CC(c1cccc(Cl)n1)c1ccc(Cl)cc1F (stereo not given),7.66 nM
2,CCCCC(c1ccc(Cl)cc1)c1nn[nH]n1 (stereo not given),3530 nM
3,N#CC(c1cccc(C(F)(F)F)n1)c1ccc(Cl)cc1F (stereo not given),< 3 nM
4,COCCOCCC(C#N)c1ccc(F)cc1 (stereo not given),177 nM
5,N#CC(c1ccc(Cl)cc1)c1ccccn1 (stereo not given),212 nM
6,CN(C)CCCC(C#N)c1ccc(Cl)cc1 (stereo not given),14500 nM
7,N#CC(c1ccc(C(F)(F)F)c(Cl)n1)c1ccccc1OC(F)(F)F (stereo not given),15200 nM
8,COCCC(C#N)c1ccc(F)cc1 (stereo not given),530 nM
9,N#CC(c1ccc(Cl)cc1)c1ncccc1Cl (stereo not given),3.01 nM
10,N#CC(c1ccc(Cl)cc1)c1cccc(C(F)(F)F)n1 (stereo not given),23.6 nM
11,N#CC(c1ccc(Cl)cc1)c1cccc(Cl)n1 (stereo not given),49.1 nM
12,COCCOCCC(C#N)c1ccc(Cl)cc1 (stereo not given),7070 nM
13,CN(C)CCCC(C#N)c1ccc(F)cc1 (stereo not given),273 nM
14,COCCC(C#N)c1ccc(Cl)cc1 (stereo not given),3470 nM
15,N#CC(c1ccc(F)cc1)c1cccc(Cl)n1 (stereo not given),108 nM
16,CCCCC(C#N)c1ccc(Cl)cc1 (stereo not given),412 nM
17,N#CC(c1ccc(F)cc1)c1cccc(C(F)(F)F)n1 (stereo not given),< 3 nM
18,CCCCC(C#N)c1ccc(F)cc1 (stereo not given),412 nM
19,N#CC(c1ccc(Cl)cc1)N1CCCC1 (stereo not given),786 nM
20,N#CC1c2ccc(Cl)cc2CCc2cccnc21 (stereo not given),3510 nM
21,N#Cc1cccc(C(C#N)c2ccc(F)cc2)n1 (stereo not given),140 nM
22,CCCCC(C#N)c1ccc(Cl)cn1 (stereo not given),1630 nM

# Same assay, conditions: purified PvdQ, 4-MU laurate hydrolysis fluorescence; at 19.5 µM (top of the series)
row,SMILES,"activity change, negative = inhibition"
1,Clc1ccc(C(c2cccc(Cl)n2)c2nn[nH]n2)cc1 (stereo not given),inactive
2,CCCCC(C#N)c1ccccn1 (stereo not given),inactive
3,COCCNC(C#N)c1ccc(Cl)cc1 (stereo not given),inactive
